# Experimental data published in paper PMC4306527 (Journal of medicinal chemistry, 2014).
# Values joined by “and” are separate entries in the source; they are usually repeats but may differ in a detail not shown here. Equal entries are not always repeated.
# What was measured:
# rats [1] = settings: sc, data published previously; cited from earlier work
# hCB2 receptor = hCB2 receptor (Homo sapiens, UniProt P34972); experiment: Radioligand competition binding, human CB2 in HEK293 membranes, [3H]CP-55,940
# mCB2 receptor = mCB2 receptor (Mus musculus, UniProt P47936); experiment: Radioligand competition binding, mouse CB2 in HEK293 membranes, [3H]CP-55,940
# [2] = molecular target: rCB1 receptor (rat brain membranes) (Rattus norvegicus, UniProt P20272); experiment: Radioligand competition binding, rat brain CB1, [3H]CP-55,940
# male CD-1 mice = experiment: Tail-flick withdrawal; assay type: in vivo, mouse; settings: 0.3 and 1.0 mg/kg ip, descending phase 180 and 360 min
# rats [3] = experiment: Hypothermia testing in rats; assay type: in vivo, rat
# Outline: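 Female Sprague–Dawley rats (250–350 g, n = 6/group), reused with ≥5 days between sessions. Test compound was dissolved in 20% ethanol/20% alkamuls/60% saline, then diluted with saline. Temperature was taken by a thermistor probe at 6 cm depth in minimally restrained, isolated rats. Two baselines 15 min apart; injected after the second; read every 30 min to 3 h, then hourly to 6 h. ED50 = dose lowering temperature 3 °C.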
# mouse plasma esterases = experiment: In vitro plasma stability toward mouse plasma esterases; assay type: in vitro ADME; settings: 200 μM in mouse plasma, 37 °C; Stable = no observable hydrolysis within 5 h
# Outline: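 Test compound at 200 μM in mouse plasma, incubated at 37 °C with 100 rpm shaking. Samples taken at various time points were diluted 1:4 in acetonitrile and centrifuged to remove protein. Supernatant was analysed by HPLC on a C18 column. Half-life came from an exponential decay fit.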
# Sequence of rCB1 receptor (rat brain membranes) (P20272 whole entry): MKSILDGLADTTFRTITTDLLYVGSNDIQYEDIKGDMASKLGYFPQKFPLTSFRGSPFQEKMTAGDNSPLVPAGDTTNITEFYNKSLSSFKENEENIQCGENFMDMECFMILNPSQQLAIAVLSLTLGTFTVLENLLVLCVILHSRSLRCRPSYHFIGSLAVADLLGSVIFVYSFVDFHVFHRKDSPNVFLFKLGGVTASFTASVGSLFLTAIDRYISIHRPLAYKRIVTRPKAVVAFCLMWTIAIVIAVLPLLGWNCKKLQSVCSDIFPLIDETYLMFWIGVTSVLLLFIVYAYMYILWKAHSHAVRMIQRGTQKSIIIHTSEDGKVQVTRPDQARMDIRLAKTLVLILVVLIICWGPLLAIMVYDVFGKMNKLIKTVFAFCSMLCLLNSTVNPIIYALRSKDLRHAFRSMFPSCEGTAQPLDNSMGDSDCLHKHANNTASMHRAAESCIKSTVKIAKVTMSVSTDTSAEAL
# Sequence of hCB2 receptor (P34972 whole entry): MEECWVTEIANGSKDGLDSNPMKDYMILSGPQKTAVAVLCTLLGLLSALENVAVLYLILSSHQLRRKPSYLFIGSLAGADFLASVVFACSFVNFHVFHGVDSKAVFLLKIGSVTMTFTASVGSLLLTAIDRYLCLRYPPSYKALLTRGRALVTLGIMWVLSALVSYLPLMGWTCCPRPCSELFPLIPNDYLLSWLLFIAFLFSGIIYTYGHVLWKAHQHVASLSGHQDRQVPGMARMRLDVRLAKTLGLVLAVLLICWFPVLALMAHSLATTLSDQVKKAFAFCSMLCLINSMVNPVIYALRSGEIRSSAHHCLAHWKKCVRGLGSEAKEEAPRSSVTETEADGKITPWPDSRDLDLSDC
# Sequence of mCB2 receptor (P47936 whole entry): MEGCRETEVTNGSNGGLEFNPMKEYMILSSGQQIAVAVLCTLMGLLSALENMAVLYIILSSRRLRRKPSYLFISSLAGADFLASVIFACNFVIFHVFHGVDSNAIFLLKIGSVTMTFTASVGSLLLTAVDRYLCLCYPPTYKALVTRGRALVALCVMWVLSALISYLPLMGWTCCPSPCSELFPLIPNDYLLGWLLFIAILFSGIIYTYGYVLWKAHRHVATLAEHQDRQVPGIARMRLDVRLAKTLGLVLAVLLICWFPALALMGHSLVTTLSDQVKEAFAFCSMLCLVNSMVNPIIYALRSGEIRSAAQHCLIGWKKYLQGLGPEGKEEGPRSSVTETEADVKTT
smiles,measurement,setting,value
"CCCCCCC(C)(C)c1cc(O)c2c(c1)OC(C)(C)[C@@H]1CC=C(C)C[C@@H]21 [(−)-Δ^8-THC-DMH, (−)-Δ^8-THC-dimethylheptyl]",ED50 (dose required to reduce temperature by 3 °C),rats [1],0.29 mg/kg
"CCOC(=O)C(C)(C)c1cc(O)c2c(c1)OC(C)(C)[C@@H]1CC=C(C)C[C@@H]21 [Compound 8b, 2-[(6aR,10aR)-6a,7,10,10a-Tetrahydro-1-hydroxy-6,6,9-trimethyl-6H-dibenzo[b,d]pyran-3-yl]-2-methyl-propanoic Acid Ethyl Ester]",fold higher binding affinity for hCB2 compared to (−)-Δ^8-THC,hCB2 receptor,24 fold
same,fold higher binding affinity for mCB2 compared to (−)-Δ^8-THC,mCB2 receptor,78 fold
"CC1=CC[C@@H]2[C@@H](C1)c1c(O)cc(C(C)(C)C(=O)OCCCCn3ccnc3)cc1OC2(C)C [Compound 9d, 2-[(6aR,10aR)-6a,7,10,10a-Tetrahydro-1-hydroxy-6,6,9-trimethyl-6H-dibenzo[b,d]pyran-3-yl]-2-methyl-propanoic Acid 4-(1H-Imidazol-1-yl)butyl Ester]",fold reduction of CB1 affinity relative to 10b,[2],~ 8 fold
"CC1=CC[C@@H]2[C@@H](C1)c1c(O)cc(C(C)(C)C(=O)OCCCC#N)cc1OC2(C)C [Compound 10a, 2-[(6aR,10aR)-6a,7,10,10a-Tetrahydro-1-hydroxy-6,6,9-trimethyl-6H-dibenzo[b,d]pyran-3-yl]-2-methyl-propanoic Acid 3-Cyano-propyl Ester]",offset of the analgesia effect compared to 2b,male CD-1 mice,significantly faster
same,reduction of body temperature,"rats [3]; 0.1 mg/kg sc, from average baseline of 37.8 ± 0.1 °C",4.5 ± 0.5 °C
same,fold more potent than (−)-Δ^8-THC-DMH and/or 2b,rats [3]; hypothermia,8–10 fold and 10 fold
"CCCCCNC(=O)C(C)(C)c1cc(O)c2c(c1)OC(C)(C)[C@@H]1CC=C(C)C[C@@H]21 [Compound 18, 2-[(6aR,10aR)-6a,7,10,10a-Tetrahydro-1-hydroxy-6,6,9-trimethyl-6H-dibenzo[b,d]pyran-3-yl]-2-methyl-N-pentylpropanamide]",mouse plasma t1/2,mouse plasma esterases,Stable ^e
